Measurements reported in ChEMBL document CHEMBL4364301 (Eur J Med Chem, 2019).

Tests used:
Type in all cases: functional
DU-145 [1] = assay: Antiproliferative activity against human DU145 cells assessed as reduction in cell growth incubated for 96 hrs by propidium iodide based 2D monolayer assay; details: DU-145, 96 h
Outline: (§1)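 After 24 h recovery, compound in medium or medium alone (control wells) was added at 10 half-log concentrations from 0.0032 to 100 µM, in triplicate, with at most 0.3% DMSO. After 96 h, wells were PBS-washed, stained with 7 µg/ml PI and 0.1% Triton X-100, and fluorescence read at 530/620 nm. IC50 came from a 4-parameter fit, geometric mean.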

LNCaP [2] = assay: Antiproliferative activity against human LNCAP cells assessed as reduction in cell growth incubated for 96 hrs by propidium iodide based 2D monolayer assay; outline: as §1
VCaP [3] = assay: Antiproliferative activity against human VCaP cells assessed as reduction in cell growth incubated for 96 hrs by propidium iodide based 2D monolayer assay
Outline: (§2)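 VCaP cells in RPMI 1640 with 10% FCS at 37 °C, 5% CO2, seeded 4,000–20,000 cells/well and left 24 h before dosing. Compounds from DMSO stocks were diluted in half-log steps in medium, 10 concentrations 0.0032–100 μM, triplicate wells, max 0.3% DMSO. After 96 h, cells were washed, stained with 7 μg/ml propidium iodide plus 0.1% Triton X-100 for 1–2 h at room temperature, and fluorescence read at ex 530/em 620 nm.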

VCaP [4] = assay: Antiproliferative activity against human VCaP cells assessed as T/C value at 1 x 10^-2 uM incubated for 96 hrs by propidium iodide based 2D monolayer assay
Outline: as §1, with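 “Cells were kept in RPMI 1640 with 25 mM HEPES, 10% FCS and gentamicin at 37 °C under 5% CO2, and plated at 4,000-20,000 cells/well. After 24” for “After 24”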

VCaP [5] = assay: Antiproliferative activity against human VCaP cells assessed as T/C value at 3.2 x 10^-2 uM incubated for 96 hrs by propidium iodide based 2D monolayer assay; outline: as §2
VCaP [6] = assay: Antiproliferative activity against human VCaP cells assessed as T/C value at 1 x 10^-1 uM incubated for 96 hrs by propidium iodide based 2D monolayer assay
Outline: as §1, with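 “Cells were kept in RPMI 1640 with 25 mM HEPES, 10% FCS and gentamicin at 37 °C under 5% CO2, and plated at 4,000-20,000 cells/well. After 24” for “After 24”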

VCaP [7] = assay: Antiproliferative activity against human VCaP cells assessed as T/C value at 3.2 x 10^-1 uM incubated for 96 hrs by propidium iodide based 2D monolayer assay; outline: as §2
VCaP [8] = assay: Antiproliferative activity against human VCaP cells assessed as T/C value at 1 uM incubated for 96 hrs by propidium iodide based 2D monolayer assay
Outline: as §1, with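 “Cells were kept in RPMI 1640 with 25 mM HEPES, 10% FCS and gentamicin at 37 °C under 5% CO2, and plated at 4,000-20,000 cells/well. After 24” for “After 24”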

VCaP [9] = assay: Antiproliferative activity against human VCaP cells assessed as T/C value at 3.2 uM incubated for 96 hrs by propidium iodide based 2D monolayer assay
Outline: as §1, with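 “Cells were kept in RPMI 1640 with 25 mM HEPES, 10% FCS and gentamicin at 37 °C under 5% CO2, and plated at 4,000-20,000 cells/well. After 24” for “After 24”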

VCaP [10] = assay: Antiproliferative activity against human VCaP cells assessed as T/C value at 1 x 10^2 uM incubated for 96 hrs by propidium iodide based 2D monolayer assay
Outline: as §1, with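 “Cells were kept in RPMI 1640 with 25 mM HEPES, 10% FCS and gentamicin at 37 °C under 5% CO2, and plated at 4,000-20,000 cells/well. After 24” for “After 24”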

LNCaP [11] = assay: Antiproliferative activity against human LNCAP cells assessed as T/C value at 1 x 10^-2 uM incubated for 96 hrs by propidium iodide based 2D monolayer assay
Outline: as §1, with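 “Cells were kept in RPMI 1640 with 25 mM HEPES, 10% FCS and gentamicin at 37 °C under 5% CO2, and plated at 4,000-20,000 cells/well. After 24” for “After 24”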

LNCaP [12] = assay: Antiproliferative activity against human LNCAP cells assessed as T/C value at 3.2 x 10^-2 uM incubated for 96 hrs by propidium iodide based 2D monolayer assay
Outline: as §1, with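 “Cells were kept in RPMI 1640 with 25 mM HEPES, 10% FCS and gentamicin at 37 °C under 5% CO2, and plated at 4,000-20,000 cells/well. After 24” for “After 24”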

LNCaP [13] = assay: Antiproliferative activity against human LNCAP cells assessed as T/C value at 3.2 x 10^-1 uM incubated for 96 hrs by propidium iodide based 2D monolayer assay
Outline: as §1, with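 “Cells were kept in RPMI 1640 with 25 mM HEPES, 10% FCS and gentamicin at 37 °C under 5% CO2, and plated at 4,000-20,000 cells/well. After 24” for “After 24”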

LNCaP [14] = assay: Antiproliferative activity against human LNCAP cells assessed as T/C value at 1 uM incubated for 96 hrs by propidium iodide based 2D monolayer assay
Outline: as §1, with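 “Cells were kept in RPMI 1640 with 25 mM HEPES, 10% FCS and gentamicin at 37 °C under 5% CO2, and plated at 4,000-20,000 cells/well. After 24” for “After 24”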

LNCaP [15] = assay: Antiproliferative activity against human LNCAP cells assessed as T/C value at 3.2 uM incubated for 96 hrs by propidium iodide based 2D monolayer assay
Outline: as §1, with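 “Cells were kept in RPMI 1640 with 25 mM HEPES, 10% FCS and gentamicin at 37 °C under 5% CO2, and plated at 4,000-20,000 cells/well. After 24” for “After 24”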

LNCaP [16] = assay: Antiproliferative activity against human LNCAP cells assessed as T/C value at 1 x 10^1 uM incubated for 96 hrs by propidium iodide based 2D monolayer assay
Outline: as §1, with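 “Cells were kept in RPMI 1640 with 25 mM HEPES, 10% FCS and gentamicin at 37 °C under 5% CO2, and plated at 4,000-20,000 cells/well. After 24” for “After 24”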

CWR22R [17] = assay: Antiproliferative activity against human 22Rv1 cells assessed as T/C value at 3.2 x 10^-3 uM incubated for 96 hrs by propidium iodide based 2D monolayer assay
Outline: as §1, with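 “Cells were kept in RPMI 1640 with 25 mM HEPES, 10% FCS and gentamicin at 37 °C under 5% CO2, and plated at 4,000-20,000 cells/well. After 24” for “After 24”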

CWR22R [18] = assay: Antiproliferative activity against human 22Rv1 cells assessed as T/C value at 1 x 10^-2 uM incubated for 96 hrs by propidium iodide based 2D monolayer assay
Outline: as §1, with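 “Cells were kept in RPMI 1640 with 25 mM HEPES, 10% FCS and gentamicin at 37 °C under 5% CO2, and plated at 4,000-20,000 cells/well. After 24” for “After 24”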

CWR22R [19] = assay: Antiproliferative activity against human 22Rv1 cells assessed as T/C value at 1 x 10^-1 uM incubated for 96 hrs by propidium iodide based 2D monolayer assay
Outline: as §1, with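 “Cells were kept in RPMI 1640 with 25 mM HEPES, 10% FCS and gentamicin at 37 °C under 5% CO2, and plated at 4,000-20,000 cells/well. After 24” for “After 24”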

CWR22R [20] = assay: Antiproliferative activity against human 22Rv1 cells assessed as T/C value at 3.2 x 10^-1 uM incubated for 96 hrs by propidium iodide based 2D monolayer assay
Outline: as §1, with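 “Cells were kept in RPMI 1640 with 25 mM HEPES, 10% FCS and gentamicin at 37 °C under 5% CO2, and plated at 4,000-20,000 cells/well. After 24” for “After 24”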

CWR22R [21] = assay: Antiproliferative activity against human 22Rv1 cells assessed as T/C value at 1 uM incubated for 96 hrs by propidium iodide based 2D monolayer assay
Outline: as §1, with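 “Cells were kept in RPMI 1640 with 25 mM HEPES, 10% FCS and gentamicin at 37 °C under 5% CO2, and plated at 4,000-20,000 cells/well. After 24” for “After 24”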

CWR22R [22] = assay: Antiproliferative activity against human 22Rv1 cells assessed as T/C value at 3.2 uM incubated for 96 hrs by propidium iodide based 2D monolayer assay
Outline: as §1, with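 “Cells were kept in RPMI 1640 with 25 mM HEPES, 10% FCS and gentamicin at 37 °C under 5% CO2, and plated at 4,000-20,000 cells/well. After 24” for “After 24”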

CWR22R [23] = assay: Antiproliferative activity against human 22Rv1 cells assessed as T/C value at 1 x 10^1 uM incubated for 96 hrs by propidium iodide based 2D monolayer assay
Outline: as §1, with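 “Cells were kept in RPMI 1640 with 25 mM HEPES, 10% FCS and gentamicin at 37 °C under 5% CO2, and plated at 4,000-20,000 cells/well. After 24” for “After 24”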

CWR22R [24] = assay: Antiproliferative activity against human 22Rv1 cells assessed as T/C value at 1 x 10^2 uM incubated for 96 hrs by propidium iodide based 2D monolayer assay
Outline: as §1, with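 “Cells were kept in RPMI 1640 with 25 mM HEPES, 10% FCS and gentamicin at 37 °C under 5% CO2, and plated at 4,000-20,000 cells/well. After 24” for “After 24”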

DU-145 [25] = assay: Antiproliferative activity against human DU145 cells assessed as T/C value at 3.2 x 10^-3 uM incubated for 96 hrs by propidium iodide based 2D monolayer assay; outline: as §1
DU-145 [26] = assay: Antiproliferative activity against human DU145 cells assessed as T/C value at 3.2 x 10^-2 uM incubated for 96 hrs by propidium iodide based 2D monolayer assay; outline: as §1
DU-145 [27] = assay: Antiproliferative activity against human DU145 cells assessed as T/C value at 1 x 10^-1 uM incubated for 96 hrs by propidium iodide based 2D monolayer assay; outline: as §1
DU-145 [28] = assay: Antiproliferative activity against human DU145 cells assessed as T/C value at 3.2 x 10^-1 uM incubated for 96 hrs by propidium iodide based 2D monolayer assay; outline: as §1
DU-145 [29] = assay: Antiproliferative activity against human DU145 cells assessed as T/C value at 1 uM incubated for 96 hrs by propidium iodide based 2D monolayer assay; outline: as §1
DU-145 [30] = assay: Antiproliferative activity against human DU145 cells assessed as T/C value at 3.2 uM incubated for 96 hrs by propidium iodide based 2D monolayer assay
Outline: as §1, with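 “Cells were kept in RPMI 1640 with 25 mM HEPES, 10% FCS and gentamicin at 37 °C under 5% CO2, and plated at 4,000-20,000 cells/well. After 24” for “After 24”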

DU-145 [31] = assay: Antiproliferative activity against human DU145 cells assessed as T/C value at 1 x 10^1 uM incubated for 96 hrs by propidium iodide based 2D monolayer assay; outline: as §1
DU-145 [32] = assay: Antiproliferative activity against human DU145 cells assessed as T/C value at 1 x 10^2 uM incubated for 96 hrs by propidium iodide based 2D monolayer assay
Outline: as §1, with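 “Cells were kept in RPMI 1640 with 25 mM HEPES, 10% FCS and gentamicin at 37 °C under 5% CO2, and plated at 4,000-20,000 cells/well. After 24” for “After 24”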

## CC(O)(COc1ccc(C(F)(F)C(F)(F)F)cc1)C(=O)Nc1cc(C(F)(F)F)cc(C(F)(F)F)c1 (racemic)
DU-145 [1]
  IC50: 6.8 µM
  IC70: 7.99 µM
LNCaP [2]
  IC50: 2.7 µM
  IC70: 3.04 µM
VCaP [3]
  IC50: 3 µM
  IC70: 4.16 µM
VCaP [4]
  T/C: 91%
VCaP [5]
  T/C: 90%
VCaP [6]
  T/C: 89%
VCaP [7]
  T/C: 99%
VCaP [8]
  T/C: 94%
VCaP [9]
  T/C: 45%
VCaP [10]
  T/C: 2%
LNCaP [11]
  T/C: 94%
LNCaP [12]
  T/C: 87%
LNCaP [13]
  T/C: 93%
LNCaP [14]
  T/C: 93%
LNCaP [15]
  T/C: 25%
LNCaP [16]
  T/C: 9%
CWR22R [17]
  T/C: 106%
CWR22R [18]
  T/C: 109%
CWR22R [19]
  T/C: 107%
CWR22R [20]
  T/C: 108%
CWR22R [21]
  T/C: 107%
CWR22R [22]
  T/C: 29%
CWR22R [23]
  T/C: 9%
CWR22R [24]
  T/C: 3%
DU-145 [25]
  T/C: 101%
DU-145 [26]
  T/C: 108%
DU-145 [27]
  T/C: 113%
DU-145 [28]
  T/C: 123%
DU-145 [29]
  T/C: 115%
DU-145 [30]
  T/C: 108%
DU-145 [31]
  T/C: 13%
DU-145 [32]
  T/C: -1%
